For test [1], the system named is Klebsiella pneumoniae. Nature of the test: Antimicrobial activity against Klebsiella pneumoniae 52145. The test is classed as functional.
The test system of test [2] is Klebsiella pneumoniae. Nature of the test: Antimicrobial activity against Klebsiella pneumoniae 52145 at 100 ug/disk by disk diffusion method. It counts as functional, organism-based. Put shortly: (§1)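 Disk diffusion with SDS at 100 µg per disk.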
The subject of test [3] is Klebsiella pneumoniae. Description: Antimicrobial activity against Klebsiella pneumoniae 52OmpA2 at 100 ug/disk by disk diffusion method. It counts as functional, organism-based. The method in brief: as §1
(In general: In agar diffusion tests the substance spreads into inoculated agar from a disc or well.)

Test [4] relates to Klebsiella pneumoniae. Nature of the test: Antimicrobial activity against Klebsiella pneumoniae 52OmpA2 at 80 ug/disk by disk diffusion method. It counts as functional. Particulars: 52OmpA2, read-out: IZ. The method in brief:
(§2)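 Disk diffusion with novobiocin at 80 µg per disk. The diffusion halo was measured in cm and reported as mean ± error, with groups compared by P value.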

Test [5] deals with Klebsiella pneumoniae. Description: Antimicrobial activity against Klebsiella pneumoniae 52OmpA2Com. It counts as functional.
Test [6] has as its system Klebsiella pneumoniae. Nature of the test: Antimicrobial activity against Klebsiella pneumoniae 52OmpA2 assessed as decrease in bacterial survival after 1 hr. The test is classed as functional, organism-based. The method in brief: (§3)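 Bacterial survival assay: cells were exposed to polymyxin B or protamine for 1 h, or to HNP-1 at a fixed 20 µg/ml for 3 h, and surviving bacteria were then counted. Polymyxin B curves are the mean ± SD of six samples from three independently grown batches. HNP-1 data are the mean ± SD of three experiments, each run in duplicate. Strains were compared by two-tailed t test.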

Test [7] concerns Klebsiella pneumoniae. Nature of the test: Antimicrobial activity against Klebsiella pneumoniae 52145 assessed as decrease in bacterial survival after 1 hr. It counts as functional, organism-based. The method in brief:
as §3

Test [8] concerns Klebsiella pneumoniae. Description: Antimicrobial activity against Klebsiella pneumoniae 52OmpA2Com assessed as decrease in bacterial survival after 1 hr. It counts as functional, organism-based. Put shortly: as §3
Test [9] has as its system Klebsiella pneumoniae. Description: Antimicrobial activity against wcaK2-deficient Klebsiella pneumoniae 52OmpA2 assessed as decrease in bacterial survival. It counts as functional, organism-based. The method in brief:
as §3

For test [10], the system named is Klebsiella pneumoniae. Description: Antimicrobial activity against wcaK2-deficient Klebsiella pneumoniae 52145 assessed as decrease in bacterial survival. It counts as functional, organism-based. Put shortly:
as §3

The test system of test [11] is Klebsiella pneumoniae. Nature of the test: Antimicrobial activity against Klebsiella pneumoniae 52145 by Etest. The test is classed as functional, organism-based.
The subject of test [12] is Klebsiella pneumoniae. Nature of the test: Antimicrobial activity against Klebsiella pneumoniae 52OmpA2Com by Etest. It counts as functional, organism-based.
The subject of test [13] is Klebsiella pneumoniae. Nature of the test: Antimicrobial activity against Klebsiella pneumoniae 52OmpA2 by Etest. It counts as functional, organism-based.
The subject of test [14] is Klebsiella pneumoniae. Nature of the test: Antimicrobial activity against Klebsiella pneumoniae 52145 at 80 ug/disk by disk diffusion method. The test is classed as functional, organism-based. Put shortly:
as §2

In test [15] the test system is Klebsiella pneumoniae. Nature of the test: Antimicrobial activity against Klebsiella pneumoniae 52145 assessed as induction of bacterial wall damage by propidium iodide staining-based fluorescence spectroscopy. It counts as functional, organism-based.
In test [16] the test system is Klebsiella pneumoniae. Nature of the test: Antimicrobial activity against Klebsiella pneumoniae 52OmpA2 assessed as induction of bacterial wall damage by propidium iodide staining-based fluorescence spectroscopy. It counts as functional, organism-based.
Test [17] deals with Klebsiella pneumoniae. Description: Binding affinity to Klebsiella pneumoniae 52145 outer membrane assessed as amount of peptide bound at 16 ug/ml after 30 mins. Put shortly: (§4)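 Bacteria were incubated with the peptide for 30 min, and the amount of peptide bound was then determined, expressed in µg/ml. Strains were compared by two-tailed t test.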
The subject of test [18] is Klebsiella pneumoniae. Description: Binding affinity to Klebsiella pneumoniae 52OmpA2 outer membrane assessed as amount of peptide bound at 16 ug/ml after 30 mins. Put shortly:
as §4

Test [19] deals with Klebsiella pneumoniae. Nature of the test: Binding affinity to wcaK2-deficient Klebsiella pneumoniae 52145 lipopolysaccharide assessed as amount of peptide bound at 16 ug/ml after 30 mins. The method in brief: (§5)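 LPS was purified from capsule (CPS) mutants to avoid copurifying capsule. LPS at 50 µg/ml was incubated with polymyxin B at 16 µg/ml for 30 min, and the bound peptide was measured in µg/ml.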

In test [20] the test system is Klebsiella pneumoniae. Description: Binding affinity to wcaK2-deficient Klebsiella pneumoniae 52OmpA2 lipopolysaccharide assessed as amount of peptide bound at 16 ug/ml after 30 mins. The method in brief: as §5
Test [21] deals with Klebsiella pneumoniae. Nature of the test: Antimicrobial activity against Klebsiella pneumoniae 52OmpAK36 harboring OmpA K36 mutant gene assessed as decrease in bacterial survival after 1 hr by coomassie blue staining. It counts as functional, organism-based.
In test [22] the test system is Klebsiella pneumoniae. Nature of the test: Antimicrobial activity against Klebsiella pneumoniae 52145 assessed as decrease in bacterial survival at 1 ug/ml pre-exposed for 1 hr during growth phase. It counts as functional, organism-based. Put shortly: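 Cells were pretreated during growth with polymyxin B (final 1 µg/ml, 1 h), washed, and then tested for polymyxin B susceptibility by the same survival assay, alongside untreated cells. Values are the mean ± SD of six samples from three independently grown batches. Pretreated and untreated cells were compared by two-tailed t test.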

≈ marks a conversion by molar mass, not a printed value. Calls of active or inactive are those of the source. The rule behind the calls is not given here.

What is called MIC is the least concentration at which growth counts as inhibited. Read a high MIC as weaker potency.

`CC1(C)S[C@@H]2[C@H](NC(=O)[C@H](N)c3ccc(O)cc3)C(=O)N2[C@H]1C(=O)O` [AMOXICILLIN] yielded an MIC in the test with Klebsiella pneumoniae [1] of 2 mg/L (≈ 5.47 µM).

`CO/N=C(\C(=O)N[C@@H]1C(=O)N2C(C(=O)O)=C(COC(C)=O)CS[C@H]12)c1csc(N)n1` [CEFOTAXIME] showed a minimum inhibitory concentration (MIC) in the test with Klebsiella pneumoniae [1] of 0.05 mg/L (≈ 0.11 µM).

In turn, `O=C(O)c1cn(C2CC2)c2cc(N3CCNCC3)c(F)cc2c1=O` [CIPROFLOXACIN] gave an MIC in the test on Klebsiella pneumoniae [1] of 0.05 mg/L (≈ 0.151 µM).

`C[C@@H](O)[C@H]1C(=O)N2C(C(=O)O)=C(SCCNC=N)C[C@H]12` [IMIPENEM ANHYDROUS]: the MIC in the test with Klebsiella pneumoniae [1] turned out to be 0.05 mg/L (≈ 0.167 µM).

As for `CO[C@@H]1[C@@H](OC(N)=O)[C@@H](O)[C@H](Oc2ccc3c(O)c(NC(=O)c4ccc(O)c(CC=C(C)C)c4)c(=O)oc3c2C)OC1(C)C` [NOVOBIOCIN], the result with Klebsiella pneumoniae [2] and in the test on Klebsiella pneumoniae [3] was inactive. The zone of inhibition at 80 µg/disc with Klebsiella pneumoniae [4] was found to be 8.5 mm.

Regarding GENTAMICIN, the MIC against Klebsiella pneumoniae [1] and against Klebsiella pneumoniae [5] was 0.15 mg/L each time.

As to POLYMYXIN B, the inhibition entry in the test with Klebsiella pneumoniae [6], in the test with Klebsiella pneumoniae [9] and in the test with Klebsiella pneumoniae [10] was “Active” in each case. In addition, the outcome in the test with Klebsiella pneumoniae [7], in the test on Klebsiella pneumoniae [15], in the test on Klebsiella pneumoniae [16] and with Klebsiella pneumoniae [22] was inactive. Besides, the result with Klebsiella pneumoniae [8] was Active. Also, the MIC was 0.75 mg/L against Klebsiella pneumoniae [11], 0.75 mg/L in the test on Klebsiella pneumoniae [12] and 0.31 mg/L against Klebsiella pneumoniae [13]. The molecule further had an inhibition zone (IZ) in the test on Klebsiella pneumoniae [14] of 9 mm. For the same molecule, the Activity in the test with Klebsiella pneumoniae [17] came out at 7.4 µg/mL; in the test on Klebsiella pneumoniae [18], 8.1 µg/mL; in the test on Klebsiella pneumoniae [19], 4.8 µg/mL; in the test with Klebsiella pneumoniae [20], 4.4 µg/mL. In addition, the inhibition result with Klebsiella pneumoniae [21] is “inactive”.

The record behind these values is ChEMBL document CHEMBL1629613, “Klebsiella pneumoniae OmpA confers resistance to antimicrobial peptides” (2009).
